Measured values from PubChem BioAssay.
Activity calls are given as the source filed them.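 The calls were made as follows, unless noted: active = GFP response above 150% of the DMSO level; inconclusive = fewer than 70 events counted for a yeast strain; inactive = the rest.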

Legend:
[1] = hit retest on RPL19A-GFP reporter strain – cell-based, S. cerevisiae, flow cytometry, cherry picks, mother/daughter gates, confirmation (AID 2270;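 active = GFP response below 50% of the DMSO control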); details: 3 h, at 10 µM, stronger effect = lower value, 100 = same GFP as DMSO wells
[2] = yeast TOR pathway reporter LAP4-GFP change – cell-based, cherry picks, flow cytometry, mother/daughter gates, confirmation (AID 2271;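 active = GFP response above 150% of the DMSO control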;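 also: ratio of sample to DMSO plate mean so 100% equals DMSO level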); details: S. cerevisiae LAP4-GFP strain, 3 h, at 10 µM, stronger effect = higher value, 100 means same as DMSO control
In short: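 System – GFP-fusion yeast strain · Amount – 0.2 OD600 cells · Buffer or medium – SC growth medium · Dosing – single test-compound dose, 10 µM final · Schedule – 3 h treatment at 30 °C with rotation · Detection – GFP by flow cytometry · Read-out – per-gate (all, mother, daughter) GFP response vs DMSO · Benchmarks – positive rapamycin (400 ng/mL), negative DMSO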

[3] = TOR pathway reporter MEP2-GFP, retest of hits – S. cerevisiae, flow cytometry GFP, cherry picks, confirmation (AID 2272;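 active = GFP response above 150% of the DMSO control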;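 also: ratio of well signal to plate DMSO mean so 100% equals DMSO level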); details: S. cerevisiae MEP2-GFP strain, 3 h, at 10 µM, stronger effect = higher value
[4] = yeast AGP1-GFP fluorescence change, single-dose – cell-based, flow cytometry, S. cerevisiae, cherry picks, confirmation (AID 2273);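 also: median GFP channel fluorescence over the whole cell population gate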; details: S. cerevisiae AGP1-GFP strain, 3 h, at 10 µM
[5] = TOR pathway CIT2 reporter hit retest – S. cerevisiae, GFP fusion, cherry picks, mother/daughter gates, confirmation (AID 2274); details: S. cerevisiae CIT2-GFP strain, flow cytometry, 3 h, at 10 µM, stronger effect = higher value
[6] = measured here: daughter cell gate
[7] = measured here: mother cell gate
[8] = measured here: daughter cell gate response
[9] = measured here: mother cell gate response

Row | SMILES | GFP response vs DMSO [1] | GFP response vs DMSO [1, 6] | GFP response vs DMSO [1, 7] | GFP response relative to DMSO [2] | GFP response relative to DMSO [2, 8] | GFP response relative to DMSO [2, 9] | GFP response vs DMSO [3] | GFP response, % of DMSO [4] | GFP response, % of DMSO [5] | GFP response, % of DMSO [5, 6] | GFP response, % of DMSO [5, 7]
1 | C/C(=N\NC(=O)c1ccc(Cl)cc1)c1cccc(NC(=O)C(C)C)c1 | 95.8% (inactive) | 95.1% | 95.8% | 99.2% (inactive) | 99.2% | 97.2% | 96.2% (inactive) | 97.2% (inactive) | 101% (inactive) | 101% | 101%
2 | COc1ccc(Sc2ncnc3onc(C)c23)cc1 | 96.7% (inactive) | 96.1% | 95.4% | 118% (inactive) | 113% | 120% | 103% (inactive) | 99.1% (inactive) | 95.8% (inactive) | 99.3% | 96%
3 | CSc1ccc(/C=N/NC(=O)c2ccc(O)cc2)cc1 | 97.8% (inactive) | 98.1% | 98.5% | 97% (inactive) | 97.5% | 96.2% | 103% (inactive) | 103% (inactive) | 103% (inactive) | 103% | 103%
4 | Cc1ccc(C2CC(c3ccco3)=NN2S(C)(=O)=O)cc1 (stereo unspecified) | 97.2% (inactive) | 97% | 97.1% | 105% (inactive) | 102% | 104% | 106% (inactive) | 93.8% (inactive) | 96.4% (inactive) | 98.3% | 95.6%
5 | O=C(N/N=C/c1ccc(Cl)cc1Cl)c1cccc(F)c1 | 97% (inactive) | 92.7% | 97.3% | 104% (inactive) | 98.2% | 109% | 103% (inactive) | 101% (inactive) | 86% (inactive) | 84.1% | 84.8%
6 | Cc1ccc(NC(=O)c2ccccc2)cc1 | 100% (inactive) | 99% | 100% | 98.7% (inactive) | 100% | 100% | 100% (inactive) | 91.5% (inactive) | 96.5% (inactive) | 96.5% | 93.4%
7 | NNC(=O)c1ccc(COc2ccc3ccccc3c2)cc1 | 98% (inactive) | 96.1% | 95.7% | 101% (inactive) | 101% | 102% | 99% (inactive) | 94.9% (inactive) | 93% (inactive) | 93.8% | 91.9%
8 | CC(C)c1nnc(SCC(=O)N2CCc3ccccc32)n1C | 102% (inactive) | 101% | 101% | 96.2% (inactive) | 95.6% | 99.3% | 102% (inactive) | 97.6% (inactive) | 97.8% (inactive) | 98.1% | 96.6%
9 | CC1=NNC(=O)/C1=C\c1cn(-c2ccccc2)nc1-c1ccc(Cl)cc1 | 97.6% (inactive) | 98.3% | 98.5% | 107% (inactive) | 101% | 114% | 101% (inactive) | 105% (inactive) | 97.2% (inactive) | 96.8% | 95.7%
10 | Clc1ccc(-n2cccc2)cn1 | 101% (inactive) | 99.2% | 102% | 93.8% (inactive) | 95.6% | 95.2% | 100% (inactive) | 96.3% (inactive) | 99.1% (inactive) | 98.1% | 101%
11 | COC(=O)NC1CCC(CC2CCC(NC(=O)OC)CC2)CC1 (stereo unspecified) | 99% (inactive) | 98.9% | 99.4% | 92.8% (inactive) | 92.8% | 92.9% | 100% (inactive) | 94.7% (inactive) | 103% (inactive) | 105% | 103%
12 | Cc1c(O)ccc(C(=O)CN2CCN(c3ccc(F)cc3)CC2)c1O | 98% (inactive) | 97.3% | 96.7% | 101% (inactive) | 99% | 101% | 106% (inactive) | 101% (inactive) | 101% (inactive) | 99.3% | 102%
13 | CC(C)c1nc2ccccn2c1NC1CCCCC1 | 101% (inactive) | 98.4% | 98% | 97.9% (inactive) | 99.2% | 98.3% | 100% (inactive) | 102% (inactive) | 101% (inactive) | 103% | 101%
14 | COc1ccc(OC)c(C2CC(c3c(-c4ccccc4)c4cc(Cl)ccc4[nH]c3=O)=NN2S(C)(=O)=O)c1 (stereo unspecified) | 100% (inactive) | 99% | 102% | 92.6% (inactive) | 92.5% | 97.2% | 100% (inactive) | 96.1% (inactive) | 97.8% (inactive) | 96.5% | 97.7%
15 | COc1cc(CCN2C(=O)c3cccc4cccc(c34)C2=O)c(S(=O)(=O)NCCCO)cc1OC | 99.1% (inactive) | 98.5% | 99.7% | 95.3% (inactive) | 96.5% | 94.6% | 99.5% (inactive) | 93.6% (inactive) | 95% (inactive) | 96.4% | 93.3%
16 | Cc1cccc(CN2CCSc3sccc3C2=O)c1 | 96.8% (inactive) | 95.7% | 96.5% | 125% (inactive) | 127% | 126% | 131% (inactive) | 98.2% (inactive) | 112% (inactive) | 114% | 109%

Row | SMILES | GFP response vs DMSO [1] | GFP response vs DMSO [1, 6] | GFP response vs DMSO [1, 7] | GFP response relative to DMSO [2] | GFP response relative to DMSO [2, 8] | GFP response relative to DMSO [2, 9] | GFP response vs DMSO [3] | GFP response, % of DMSO [4] | GFP response, % of DMSO [5] | GFP response, % of DMSO [5, 6] | GFP response, % of DMSO [5, 7]
17 | O=[N+]([O-])c1c(Nc2ccccn2)cc(Cl)c2nonc12 | 139% (inactive) | 86.3% | 129% | 478% (active) | 123% | 522% | 966% (active) | 143% (inactive) | 979% (active) | 103% | 906%
18 | N=C1S/C(=C\c2ccco2)C(=O)N1c1nccs1 | 109% (inactive) | 108% | 100% | 168% (active) | 145% | 168% | 112% (inactive) | 95.7% (inactive) | 108% (inactive) | 108% | 103%
19 | Cc1ccc(C)c(-c2nnc(NC(=O)c3ccc([N+](=O)[O-])o3)o2)c1 | 101% (inactive) | 95.7% | 101% | 115% (inactive) | 114% | 116% | 107% (inactive) | 91.6% (inactive) | 90.1% (inactive) | 90.2% | 87%
20 | COC(=O)c1ccc(Sc2ccccn2)c([N+](=O)[O-])c1 | 97.8% (inactive) | 101% | 97.7% | 99.5% (inactive) | 101% | 100% | 109% (inactive) | 98% (inactive) | 105% (inactive) | 105% | 104%
21 | O=C1CC(SCc2nc3ccccc3[nH]2)C(=O)N1c1cccc(F)c1 (stereo unspecified) | 98.7% (inactive) | 99.3% | 97.5% | 104% (inactive) | 105% | 105% | 99.3% (inactive) | 102% (inactive) | 103% (inactive) | 103% | 103%
22 | CC(=O)c1ccc(NC(=O)CN2CCC(NC(=O)C3CCCCC3)CC2)cc1 | 102% (inactive) | 102% | 103% | 98.8% (inactive) | 97.9% | 99.5% | 104% (inactive) | 95.6% (inactive) | 96.4% (inactive) | 98.3% | 95.6%
23 | CCCCOc1cccc(/C=C(\C#N)C(=O)NC2CC2)c1 | 93.5% (inactive) | 92.1% | 92.5% | 117% (inactive) | 114% | 116% | 113% (inactive) | 92.7% (inactive) | 99.7% (inactive) | 99.1% | 96.1%
24 | CCOc1ccc(-c2noc(-c3ccncc3)n2)cc1OCC | 96.4% (inactive) | 93.7% | 95.7% | 106% (inactive) | 106% | 106% | 116% (inactive) | 98.8% (inactive) | 102% (inactive) | 103% | 99.3%
25 | C/C(=N\NC(=O)Cc1ccc([N+](=O)[O-])cc1)c1cccnc1 | 97.8% (inactive) | 99.3% | 97.7% | 98.2% (inactive) | 97.5% | 97.3% | 96.8% (inactive) | 98.4% (inactive) | 102% (inactive) | 103% | 102%
26 | Cc1cccn2c(=O)c(/C=C(\C#N)C(=O)NC3CCS(=O)(=O)C3)c(N3CC(C)OC(C)C3)nc12 (stereo unspecified) | 97.8% (inactive) | 99.4% | 99.7% | 92.8% (inactive) | 96% | 92.9% | 100% (inactive) | 104% (inactive) | 99.7% (inactive) | 103% | 99.7%
27 | CCOC(=O)CSC1=NC(=O)/C(=C/c2ccc(OC)cc2)S1 | 100% (inactive) | 92.5% | 98.2% | 154% (active) | 139% | 159% | 103% (inactive) | 102% (inactive) | 79.7% (inactive) | 79.4% | 71.8%
28 | C/C(=N\NC(=O)c1cc2ccccc2cc1O)c1ccccn1 | 106% (inactive) | 103% | 98.1% | 234% (active) | 147% | 231% | 126% (inactive) | 109% (inactive) | 132% (inactive) | 113% | 120%
29 | CC(=O)c1ccc(Sc2ccccn2)c([N+](=O)[O-])c1 | 98.4% (inactive) | 99.4% | 95.8% | 99.2% (inactive) | 99.2% | 97.2% | 102% (inactive) | 93.1% (inactive) | 101% (inactive) | 103% | 99.7%
30 | CCCCc1nnc(NC(=O)c2nc3nccc(C)n3n2)s1 | 98.7% (inactive) | 98.3% | 99.8% | 96.5% (inactive) | 95% | 96.5% | 106% (inactive) | 104% (inactive) | 109% (inactive) | 109% | 110%
31 | COc1ccc(-c2csc(NC(=O)c3ccco3)n2)cc1 | 98.4% (inactive) | 96.7% | 97.8% | 109% (inactive) | 102% | 109% | 104% (inactive) | 91.9% (inactive) | 99.3% (inactive) | 100% | 96.8%
